Laboratory results from ChEMBL document CHEMBL1124681, “Studies on hindered phenols and analogues. 1. Hypolipidemic and hypoglycemic agents with ability to inhibit lipid peroxidation” (J Med Chem, 1989).
In brackets after ≈: the same amount, converted by molar mass. Several values for one entry are separate records, joined by “and”; a condition that tells them apart may be missing. Equal values may be shown once.

Legend:
[1] = organism: Rattus norvegicus; experiment: In vitro inhibitory activity against rat microsomal lipid peroxidation (m-LPO); format: functional
Summary of the method: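 Lipid peroxidation used rat liver microsomes driven by ferrous sulfate/cysteine, per the Malvy et al. approach. IC50 is given in µg/mL.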

[2] = test system: Mus musculus; experiment: (§1) In vivo activity against triglycerides (TG) by using Alloxan-induced hyperlipoperoxidemia method in BALB/c mice after peroral administration at 100 mg/Kg dose; format: functional
Summary of the method: (§2)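 Male BALB/c mice, 8 weeks old, were fasted 18 h and then given alloxan 75 mg/kg iv. Compound was dosed orally 30 min before and 24 and 30 h after alloxan. Cervical blood was taken at 48 h, diluted in saline and centrifuged. Serum LPO was measured by TBA method; cholesterol and TG by enzymatic kits. Values are % decrease versus alloxan controls without compound.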

[3] = test system: Mus musculus; experiment: In vivo activity against hypocholesterol (CHOL) by using Alloxan-induced hyperlipoperoxidemia method in BALB/c mice after peroral administration at 100 mg/Kg dose; format: functional; summary of the method: as §2
[4] = test system: Mus musculus; experiment: In vivo activity against serum lipid peroxidation level (s-LPO) by using Alloxan-induced hyperlipoperoxidemia method in BALB/c mice after peroral administration at 100 mg/Kg dose; format: functional; summary of the method: as §2
[5] = test system: Mus musculus; experiment: Hypoglycemic activity at dose 50 mg/Kg in KK-mice after peroral administration; format: functional
Summary of the method: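 Male KK-mice, a genetically diabetic NIDDM model, were housed singly from 8 weeks of age and used at about 4-5 months once body weight exceeded 40 g. Compound was suspended in 0.5% carboxymethylcellulose saline and dosed orally 18 h before tail-vein blood sampling into heparinized tubes. Plasma glucose was measured with a glucose analyzer. Values are % decrease versus vehicle-dosed controls run simultaneously.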

[6] = test system: Mus musculus; experiment: as §1; format: functional; summary of the method: as §2; remark: listed apart in the source
[7] = test system: Mus musculus; experiment: In vivo activity against hypocholesterol (CHOL) by Alloxan-induced hyperlipoperoxidemia method in BALB/c mice after peroral administration at 50 mg/Kg dose; format: functional; summary of the method: as §2
[8] = test system: Mus musculus; experiment: In vivo activity against serum lipid peroxidation level (s-LPO) by using Alloxan-induced hyperlipoperoxidemia method in BALB/c mice after peroral administration at 50 mg/Kg dose; format: functional; summary of the method: as §2
[9] = test system: Mus musculus; experiment: In vivo activity against triglycerides (TG) by Alloxan-induced hyperlipoperoxidemia method in BALB/c mice after peroral administration at 50 mg/Kg dose; format: functional; summary of the method: as §2
[10] = test system: Mus musculus; experiment: In vivo activity against triglycerides (TG) by using Alloxan-induced hyperlipoperoxidemia method in BALB/c mice after peroral administration at 300 mg/kg dose; format: functional; conditions: route oral; summary of the method: as §2
[11] = test system: Mus musculus; experiment: In vivo activity against hypocholesterol (CHOL) by using Alloxan-induced hyperlipoperoxidemia method in BALB/c mice after peroral administration at 100 mg/kg dose; format: functional; conditions: route oral; summary of the method: as §2
[12] = test system: Mus musculus; experiment: In vivo activity against serum lipid peroxidation level (s-LPO) by using Alloxan-induced hyperlipoperoxidemia method in BALB/c mice after peroral administration at 100 mg/kg dose; format: functional; conditions: route oral; summary of the method: as §2
[13] = test system: Mus musculus; experiment: In vivo activity against serum lipid peroxidation level (s-LPO) by using Alloxan-induced hyperlipoperoxidemia method in BALB/c mice after peroral administration at 300 mg/kg dose; format: functional; conditions: route oral; summary of the method: as §2
[14] = organism: Rattus norvegicus; experiment: Hypotriglyceridemic activity of Wistar-Imamichi rats in 12 animals
[15] = test system: Mus musculus; experiment: In vivo activity against triglycerides (TG) by using Alloxan-induced hyperlipoperoxidemia method in BALB/c mice after peroral administration at 300 mg/Kg dose; format: functional; summary of the method: as §2
[16] = test system: Mus musculus; experiment: In vivo activity against hypocholesterol (CHOL) by using Alloxan-induced hyperlipoperoxidemia method in BALB/c mice after peroral administration at 300 mg/Kg dose; format: functional; summary of the method: as §2
[17] = test system: Mus musculus; experiment: In vivo activity against serum lipid peroxidation level (s-LPO) by using Alloxan-induced hyperlipoperoxidemia method in BALB/c mice after peroral administration at 300 mg/Kg dose; format: functional; summary of the method: as §2
[18] = test system: Rattus norvegicus; experiment: Liver weight in Wistar-Imamichi rats at 200 mg/Kg dose in 12 rats; format: functional
[19] = organism: Rattus norvegicus; experiment: Inhibitory activity on peroxidation by a relative peroxide value(POV) to vitamin E by using ethyl linoleate; format: functional
Summary of the method: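 Peroxide formed was titrated with 0.01 N Na2S2O3 after adding water. The peroxide value was expressed relative to vitamin E.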

[20] = test system: Mus musculus; experiment: In vivo activity against triglycerides (TG) by using Alloxan-induced hyperlipoperoxidemia method in BALB/c mice after peroral administration at 10 mg/Kg dose; format: functional; summary of the method: as §2
[21] = test system: Mus musculus; experiment: In vivo activity against hypocholesterol (CHOL) by using Alloxan-induced hyperlipoperoxidemia method in BALB/c mice after peroral administration at 10 mg/Kg dose; format: functional; summary of the method: as §2
[22] = test system: Mus musculus; experiment: In vivo activity against serum lipid peroxidation level (s-LPO) by using Alloxan-induced hyperlipoperoxidemia method in BALB/c mice after peroral administration at 10 mg/Kg dose; format: functional; summary of the method: as §2
[23] = test system: Mus musculus; experiment: In vivo activity against triglycerides (TG) by using Alloxan-induced hyperlipoperoxidemia method in BALB/c mice after peroral administration at 200 mg/Kg dose; format: functional; summary of the method: as §2
[24] = test system: Mus musculus; experiment: In vivo activity against hypocholesterol (CHOL) by using Alloxan-induced hyperlipoperoxidemia method in BALB/c mice after peroral administration at 200 mg/Kg dose; format: functional; summary of the method: as §2
[25] = test system: Mus musculus; experiment: In vivo activity against serum lipid peroxidation level (s-LPO) by using Alloxan-induced hyperlipoperoxidemia method in BALB/c mice after peroral administration at 200 mg/Kg dose; format: functional; summary of the method: as §2
[26] = organism: Rattus norvegicus; experiment: liver weight in Wistar-Imamichi rats at 0.2% in the diet for 7 days in 6 rats; conditions: dose 0.2% in diet
[27] = test system: Rattus norvegicus; experiment: Hypotriglyceridemic activity of Wistar-Imamichi rats in 6 animals at 300 mg/kg dose

| SMILES | IC50 [1] [µg/mL] | Decrease [2] [%] | Decrease [3] [%] | Decrease [4] [%] | further results |
| --- | --- | --- | --- | --- | --- |
| COc1c(O)c(C)c2c(c1OC)OC(C)(CCOc1ccc(CC3SC(=O)NC3=O)cc1)CC2 (configuration not stated) | 0.3 (≈ 0.615 µM) | – | – | – | – |
| CC1(CCOc2ccc(CC3SC(=O)NC3=O)cc2)CCc2cc(O)c(C(C)(C)C)cc2O1 (configuration not stated) | 0.1 (≈ 0.213 µM) | – | – | – | – |
| Cc1cc(C(C)(C)C)c(O)c(C(C)(C)C)c1 [BUTYLATED HYDROXYTOLUENE] | 0.1 (≈ 0.454 µM) | – | – | – | – |
| Cc1ccc(C)c(OCCCC(C)(C)C(=O)O)c1 [GEMFIBROZIL] | > 1 | – | – | – | Decrease [10]: 12.3% and 15.9%; Decrease [11]: 3.2%; Decrease [12]: 12.3%; Decrease [13]: 20.5%; Decrease [14]: 39.4% |
| Cc1c(C)c2c(c(C)c1O)SC(C)O2 (configuration not stated) | < 0.1 | – | – | – | – |
| CCOC(=O)C(C)(C)Oc1ccc(Cl)cc1 [CLOFIBRATE] | > 1 | 19.6 | 5.9 | 26.6 | Decrease [15]: 22.8%; Decrease [16]: 6.8%; Decrease [17]: 37.6%; Decrease [8]: 2.8%; Decrease [9]: 1.1%; Increase [18]: 37.2%; Decrease [14]: 37.6% |
| CC1(COc2ccc(CC3SC(=O)NC3=O)cc2)CCc2cc(O)c(C(C)(C)C)cc2O1 (configuration not stated) | < 0.1 | -48.6 | 5.6 | 16.1 | Decrease [5]: 28.5% |
| CC1(COc2ccc(CC3SC(=O)NC3=O)cc2)CCCCC1 (configuration not stated) [CIGLITAZONE] | > 1 | 7.9 | 10.8 | 18.7 | – |
| Cc1cc(OCCCC(C)(C)C(=O)O)c(C)c(C)c1O | > 1 | – | – | – | Relative peroxidation [19]: 0.71 |
| Cc1cc(OCCCCCCCC(C)(C)CO)c(C)c(C)c1O | < 0.1 | – | – | – | – |
| Cc1c(C)c2c(c(C)c1OC(=O)c1cccnc1)CCC(C)(COc1ccc(CC3SC(=O)NC3=O)cc1)O2 (configuration not stated) | < 0.1 | – | – | – | – |
| CC(=O)Oc1cc2c(cc1C(C)(C)C)OC(C)(CCOc1ccc(CC3SC(N)=NC3=O)cc1)CC2 (configuration not stated) | 0.1 (≈ 0.196 µM) | – | – | – | – |
| Cc1c(C)c2c(c(C)c1O)CCC(COc1ccc(CC3SC(=O)NC3=O)cc1)(CC(C)C)O2 (configuration not stated) | 0.1 (≈ 0.207 µM) | 11.9 | 12.1 | 1.5 | – |
| CCCC1Oc2c(C)c(C)c(O)c(C)c2S1 (configuration not stated) | < 0.1 | – | – | – | – |
| CCC1(COc2ccc(CC3SC(=O)NC3=O)cc2)CCc2c(C)c(O)c(C)c(C)c2O1 (configuration not stated) | 0.1 (≈ 0.22 µM) | 14 | 19.5 | 17.6 | – |
| Cc1c(C)c2c(c(C)c1OC(=O)c1ccccc1)CCC(C)(COc1ccc(CC3SC(=O)NC3=O)cc1)O2 (configuration not stated) | 0.1 (≈ 0.183 µM) | – | – | – | – |
| Cc1c(C)c2c(c(C)c1O)CCC(C)(CCOc1ccc(CC3SC(=O)NC3=O)cc1)O2 (configuration not stated) | < 0.1 | – | – | – | – |

The next lines start with results.

| IC50 [1] [µg/mL] | SMILES | Decrease [2] [%] | Decrease [3] [%] | Decrease [4] [%] | further results |
| --- | --- | --- | --- | --- | --- |
| < 0.1 | Cc1c(C)c2c(c(C)c1O)CCC(C)(COc1ccc(CC3SC(N)=NC3=O)cc1)O2 (configuration not stated) | 16.8 | 7.2 | 11.9 | – |
| 0.1 (≈ 0.226 µM) | Cc1c(C)c2c(c(C)c1O)CCC(C)(COc1ccc(CC3SC(=O)NC3=O)cc1)O2 (configuration not stated) [TROGLITAZONE] | 57.5 | – | 54.3 | Decrease [5]: 38.5%; Decrease [6]: 57.5%; Decrease [7]: 19.7%; Decrease [8]: 36%; Decrease [9]: 31.9% |
| < 0.1 | Cc1c(C)c2c(c(C)c1O)SCO2 | – | – | – | – |
| 0.3 (≈ 0.726 µM) | Cc1cc2c(cc1O)CCC(C)(COc1ccc(CC3SC(=O)NC3=O)cc1)O2 (configuration not stated) | – | – | – | – |
| 0.3 (≈ 0.66 µM) | CC(=O)Oc1cc2c(cc1C)OC(C)(COc1ccc(CC3SC(N)=NC3=O)cc1)CC2 (configuration not stated) | – | – | – | – |
| 0.1 (≈ 0.239 µM) | Cc1c(C)c2c(c(C)c1O)CCC(C)(COc1ccc(CC(Cl)C(=O)O)cc1)O2 (configuration not stated) | 33.9 | 14.9 | 46.3 | – |
| > 1 | CC(=O)Oc1c(C)c(C)c2c(c1C)CCC(C)(CCC[C@H](C)CCC[C@H](C)CCCC(C)C)O2 (some centres not stated) [TOCOPHEROL ACETATE] | 27.3 | 10.7 | 46.1 | Decrease [20]: 36.5%; Decrease [15]: 16.1%; Decrease [7]: 8.3%; Decrease [21]: 20.4%; Decrease [16]: 9.1%; Decrease [22]: 23.5%; Decrease [17]: 56.6%; Decrease [8]: 27.9%; Decrease [9]: 5.2% |
| > 1 | CC(C)(Sc1cc(C(C)(C)C)c(O)c(C(C)(C)C)c1)Sc1cc(C(C)(C)C)c(O)c(C(C)(C)C)c1 [PROBUCOL] | -5.3 | -1.1 | 5.8 | Decrease [23]: -25.2%; Decrease [15]: -3%; Decrease [24]: -9.7%; Decrease [16]: 0.8%; Decrease [25]: -22.1%; Decrease [17]: 6.1%; Increase [18]: 0.2% |
| < 0.1 | CC(=O)Oc1c(C)c(C)c2c(c1C)CCC(C)(COc1ccc(CC3SC(=O)NC3=O)cc1)O2 (configuration not stated) | -4 | 4 | 6.7 | Decrease [5]: 2.6% |
| 0.1 (≈ 0.375 µM) | Cc1cc(OCCCC(C)(C)CO)c(C)c(C)c1O | – | – | – | Decrease [12]: 27.4%; Relative peroxidation [19]: 0.42; Increase [26]: 23.9%; Decrease [27]: 57.3% |
| < 0.1 | Cc1c(C)c2c(c(C)c1O)CCC(COc1ccc(CC3SC(=O)NC3=O)cc1)O2 (configuration not stated) | – | – | – | – |
| 0.3 (≈ 0.568 µM) | COc1c(OC(C)=O)c(C)c2c(c1OC)OC(C)(CCOc1ccc(CC3SC(N)=NC3=O)cc1)CC2 (configuration not stated) | – | – | – | – |
| < 0.1 | CCCC(=O)Oc1c(C)c(C)c2c(c1C)CCC(C)(COc1ccc(CC3SC(=O)NC3=O)cc1)O2 (configuration not stated) | – | – | – | – |
